Bioassay records from PubChem.
Compounds with a hit are over-represented: about 4.3% of the library has one in this group of screens.
Rtt109 Vps75 – blocks Candida albicans Rtt109/Vps75 acetyltransferase activity; Q5AAJ8; purified Rtt109/Vps75, ThioGlo CoA-SH fluorescence, 4 h; inhibition, % at 34.9 µM; 0.16% of 330,000 active; AID 540336;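 active means inhibition of at least 50% in every replicate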
DYRK1A inh – inhibitors of rat Dyrk1A kinase; AID 504441; 0.43% of 310,000 active; ADP-Glo luminescence, NFATc1 peptide; inhibition, % at 12.5 µM; in the data active means inhibition above about 50%;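 further: plate controls were vehicle with enzyme for no effect and no enzyme for full effect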
CAL PDZ FP-1 – inhibitors of human CAL PDZ peptide binding; Q9HD26; purified CAL PDZ, TMR-peptide fluorescence polarization, 1 h; inhibition, % at 20 µM; 0.02% of 330,000 active;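 active means highest replicate inhibition of at least 40%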;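 further: plate controls were DMSO neutral control wells for no effect and unlabeled competitor peptide control wells for full effect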
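material = purified tagged CAL PDZ domain construct (CerCALP) | buffer or medium = sodium phosphate/NaCl buffer pH 7.4 with TCEP, IgG, Thesit | reagent = TMR-labelled reporter peptide T*-PRC34 bound in PDZ groove | incubation = 1 h room-temperature incubation prior to read | measured by = fluorescence polarization (mP) | evaluation = percent inhibition from loss of millipolarization | control set = unlabelled peptide and DMSO controls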
CAL PDZ FP-2 – inhibitors of human CAL PDZ peptide binding; 0.92% of 300,000 active; purified CAL PDZ, TMR-peptide fluorescence polarization, 1 h; AID 602252; Q9HD26; inhibition, % at 24.9 µM;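 active means mean inhibition of at least 30% with at least half of replicates also reaching 30%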;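 further: 0% = DMSO neutral control and 100% = excess unlabeled competitor peptide PRC23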
ALR H2O2 inh – inhibitors of human sulfhydryl oxidase ALR | P55789 | purified ALR, DTT oxidation, H2O2 HRP-luminol luminescence | inhibition, % (test concentration not listed) | 3.8% of 290,000 active | AID 485317;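 active means mean replicate inhibition above about 79%, with every replicate also reaching it, limit read from the data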
Target sequence (P55789 whole entry, looked up): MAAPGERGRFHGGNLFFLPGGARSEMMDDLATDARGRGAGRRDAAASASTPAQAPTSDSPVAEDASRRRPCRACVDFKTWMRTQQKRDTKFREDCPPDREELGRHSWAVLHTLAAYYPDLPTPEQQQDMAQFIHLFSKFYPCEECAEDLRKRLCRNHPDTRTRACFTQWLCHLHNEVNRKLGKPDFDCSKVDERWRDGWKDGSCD
Dyrk1A artifact – counter-screen for Dyrk1A inhibitors: ADP-Glo luciferase artifacts; shares compounds with DYRK1A inh; ADP-Glo luciferase artifact assay, no Dyrk1A, luminescence; AC50, µM (top dose mostly 12 µM), for the others: at the highest dose activity change, negative = inhibition; 1,300 tested, under 10 active; AID 588348;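 active means fitted half-maximal dose AC50 no more than ten times the top valid tested dose, with luminescence dropping as dose rises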
* = called active by the depositor; · = no result shown.

SMILES | Rtt109 Vps75 | DYRK1A inh | CAL PDZ FP-1 | CAL PDZ FP-2 | ALR H2O2 inh | Dyrk1A artifact
CCCCCC(=O)NNC1CC(=O)N(c2ccccc2)C1=O (stereo not drawn) | · | · | · | · | 21 | ·
CC(OC(=O)/C=C/c1ccc2ccccc2n1)C(=O)N(C)c1ccccc1 (stereo not drawn) | -3 | -5 | -1 | -2 | 1 | ·
CC1CN(C(=O)Nc2cccc(Cl)c2)C2(CCCCCC2)O1 (stereo not drawn) | -3 | 7 | -4 | -3 | -3 | ·
Cc1ccc(S(=O)(=O)N2CCN(C(=O)CNC(=O)c3ccc(Cl)cc3)CC2)cc1 | 9 | · | -1 | · | -20 | ·
CN1CCN(CCC(=O)N2c3ccccc3Sc3ccc(C(F)(F)F)cc32)CC1 | 8 | 0 | 0 | -4 | 21 | ·
O=C(CSc1nc(O)c(Cc2ccccc2F)c(=O)[nH]1)N1CCCCCC1 | -18 | -3 | -1 | -4 | 23 | ·
CC[C@@](C)(NS(=O)(=O)OCC(Cl)(Cl)Cl)c1ccccc1 | -7 | 57* | 0 | -4 | · | 6%
COc1ccc(OC)c(NC(=O)C(=O)N/N=C(\C)CC(=O)Nc2ccc(Cl)cn2)c1 | -13 | -3 | -2 | -3 | -1 | ·
Oc1ccc(-c2csc(NCc3ccco3)n2)cc1 | 2 | 52* | 0 | -3 | 54 | 6%
Cc1ccc(C)c(S(=O)(=O)N/N=C/c2ccc(F)cc2)c1 | 2 | -2 | 0 | -7 | 12 | ·
CC(=O)c1ccc(NC(=S)Nc2ccc3cn[nH]c3c2)cc1 | 9 | 57* | 0 | -15 | -14 | 8%
Cc1cccc(NC(=O)c2cnc3sccn3c2=O)n1 | 2 | 60* | 1 | · | · | 7%
c1ccc2c(-c3ccncc3)c[nH]c2c1 | 5 | 76* | -2 | -4 | 22 | 8%
COc1cccc(-c2nnc3sc(C4CCCCC4)nn23)c1 | -42 | 53* | -5 | -3 | -3 | 6%
N#C/C(=N\Nc1cccc([N+](=O)[O-])c1)C(=O)c1ccc(Br)cc1 | 2 | 78* | -4 | -3 | -3 | 7%
Cc1ccc2nc3c(cc(C#N)c(=N)n3Cc3cccnc3)c(=O)n2c1 | · | · | · | · | 5 | ·
Nc1cc2ccncc2c2ccccc12 | -4 | 73* | -1 | -5 | 98* | 9%
COc1ccc(-c2coc3cc(O)ccc3c2=O)cc1O | -2 | 57* | -3 | 9 | 77* | 9%
CSc1nnc(N2C(=O)C(O)=C(C(=O)c3ccco3)C2c2ccc(F)cc2)s1 (stereo not drawn) | 13 | 1 | -4 | -6 | 10 | ·
Oc1[nH]c2ccc(Br)cc2c1N=NC(=S)N1CCOCC1 | · | 63* | -1 | -5 | 99* | 9%
Cc1ccc(C(=O)NCC(=O)OCCOc2cccc(Cl)c2)cc1 | 3 | -11 | -1 | · | 2 | ·
O=C(CN1C(=O)C2CCCCC2C1=O)Nc1cccc([N+](=O)[O-])c1 (stereo not drawn) | 12 | 25 | -3 | -6 | · | ·
N#C/C(=C/c1ccc(O)c(O)c1)c1nc2ccccc2[nH]1 | 16 | 67* | 3 | 114* | 90* | 9%
COc1cccc(CN2CCNC(=O)C2CC(=O)NCCc2nc(C)c(C)s2)c1OC (stereo not drawn) | · | 2 | -2 | 6 | 14 | ·
N=C(N)c1ccc(N=Nc2c(O)ccc3c2[nH]c2ccccc23)cc1 | 2 | 78* | 8 | -3 | · | 6%
